5 molecules from ChEMBL document CHEMBL1122178, “N-Methylnalorphine: definition of N-allyl conformation for antagonism at the opiate receptor” (J Med Chem, 1982) can be followed below.

Experiment [1] concerns the target T1, Opioid receptor (Mus musculus, UniProt P42866+P32300+P33534). Briefly: Concentration required to inhibit the stereospecific [3H]diprenorphine binding Opioid receptors in the absence of sodium(Na+) was determined in mouse isolated vas deferens. The format is protein assay.
For experiment [2], the target named is T1, Opioid receptor. Put plainly: Concentration required to inhibit the stereospecific [3H]diprenorphine binding Opioid receptors in the presence of sodium(Na+) was determined in mouse isolated vas deferens. The experiment is classed as protein assay.
The target in experiment [3] is T2, Opioid receptor (Mus musculus) (UniProt P42866+P32300+P33534). Put plainly: Opioid receptors antagonist potency in reversing the effects of Met5E was determined in mouse isolated vas deferens. The format is functional, tissue-based. In outline:
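Electrically stimulated mouse isolated vas deferens. Antagonism is measured against agonist-induced effects, with Met⁵-enkephalin as the δ agonist. Antagonist potency is expressed as pA₂.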

The target in experiment [4] is T2, Opioid receptor (Mus musculus). Briefly: Opioid receptors antagonist potency in reversing the effects of normorphine was determined in mouse isolated vas deferens. The experiment is classed as functional, tissue-based.

T2 sequence (P32300 whole entry, looked up): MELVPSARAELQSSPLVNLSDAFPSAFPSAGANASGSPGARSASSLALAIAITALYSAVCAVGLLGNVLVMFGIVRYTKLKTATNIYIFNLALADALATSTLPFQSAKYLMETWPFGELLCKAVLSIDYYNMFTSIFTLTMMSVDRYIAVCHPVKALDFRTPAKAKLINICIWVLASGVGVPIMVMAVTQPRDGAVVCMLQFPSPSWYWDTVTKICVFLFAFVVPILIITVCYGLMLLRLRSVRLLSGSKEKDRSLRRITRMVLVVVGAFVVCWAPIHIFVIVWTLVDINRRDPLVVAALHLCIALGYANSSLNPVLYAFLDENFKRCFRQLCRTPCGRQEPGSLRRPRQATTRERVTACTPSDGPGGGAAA
T2 sequence (P33534 whole entry, looked up): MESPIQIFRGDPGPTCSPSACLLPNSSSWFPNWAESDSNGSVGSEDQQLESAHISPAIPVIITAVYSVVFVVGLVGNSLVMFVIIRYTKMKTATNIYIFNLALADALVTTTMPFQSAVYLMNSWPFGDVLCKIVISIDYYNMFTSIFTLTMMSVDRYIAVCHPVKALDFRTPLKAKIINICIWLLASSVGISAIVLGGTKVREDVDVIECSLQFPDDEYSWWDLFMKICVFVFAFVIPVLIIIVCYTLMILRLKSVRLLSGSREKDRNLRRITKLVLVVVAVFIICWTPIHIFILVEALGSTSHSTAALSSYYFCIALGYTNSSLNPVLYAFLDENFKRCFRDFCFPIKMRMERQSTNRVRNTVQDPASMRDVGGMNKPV
T2 sequence (P42866 whole entry, looked up): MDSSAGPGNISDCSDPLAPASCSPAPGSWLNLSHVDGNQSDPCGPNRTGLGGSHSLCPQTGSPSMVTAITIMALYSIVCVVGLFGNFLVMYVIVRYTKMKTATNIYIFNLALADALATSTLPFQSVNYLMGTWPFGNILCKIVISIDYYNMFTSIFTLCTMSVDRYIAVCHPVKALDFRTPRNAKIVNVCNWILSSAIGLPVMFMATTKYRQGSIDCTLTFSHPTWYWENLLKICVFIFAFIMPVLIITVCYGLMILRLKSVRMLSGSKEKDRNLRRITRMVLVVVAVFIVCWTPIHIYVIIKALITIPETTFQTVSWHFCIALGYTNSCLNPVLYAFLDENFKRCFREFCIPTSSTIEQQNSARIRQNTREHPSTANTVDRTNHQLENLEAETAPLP

As for `C=CC[N+]1(C)CC[C@]23c4c5ccc(O)c4O[C@H]2[C@@H](O)C=CC3[C@H]1C5.[I-]` (stereo in doubt; A), the IC50 at Opioid receptor [1] was found to be 8.5 µM; on Opioid receptor [2], 11.5 µM.
As for `C=CCN1CC[C@]23c4c5ccc(O)c4O[C@H]2[C@@H](O)C=C[C@H]3[C@H]1C5`, the values for the Concentration in experiment [3] and in experiment [4] were 0.286 µM and 22.4 nM, respectively.
Taken in the same sequence, the figures for `C=CC[N+]1(C)CC[C@]23c4c5ccc(O)c4O[C@H]2[C@@H](O)C=CC3[C@H]1C5` (stereo in doubt; A) were greater than 22 µM and 1250 nM.
As for `C=CC[N+]1(C)CC[C@]23c4c5ccc(O)c4O[C@H]2[C@@H](O)C=CC3[C@H]1C5.[I-]` (stereo in doubt; B), the concentration for half-maximal inhibition (IC50) was 0.44 µM on Opioid receptor [1] and 0.51 µM on Opioid receptor [2].
`C=CC[N+]1(C)CC[C@]23c4c5ccc(O)c4O[C@H]2[C@@H](O)C=CC3[C@H]1C5` (stereo in doubt; B): the results for the Concentration in experiment [3] and in experiment [4] were 4.92 µM and 59.2 nM, respectively.

In general, IC50 refers to the concentration that inhibits the measured activity by half.
